# An excerpt weighted towards active compounds, which were near 3.3% of everything screened.
# FGF22 binding-1: FGF22 (human) thermal shift binding | Q9HCT0 | recombinant FGF22 thermal shift, SYPRO orange fluorescence; percent of sucrose octasulfate shift, DMSO zero | activity (Tm shift, normalised), % at 9.99 µM | 340,000 tested, 1.5% active | AID 651658;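 active means mean Tm shift, scaled 0 neutral to 100 positive control, at about 1.3% or above, every replicate too, limit read from the data; inconclusive means no clear call, values can overlap the other calls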
# Xi reactivation: activators of X-chromosome reactivation in mouse fibroblasts; activation, % at 7.58 µM; 360,000 tested, 0.055% active; XiGFP mouse fibroblasts, % GFP-positive cells imaging, 3 d; cells co-treated with 5-aza-dC sensitizer; scaled so ellipticine positive control = 100%; AID 743238;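 active means mean normalized replicate activation at least 10% and every replicate at or above 10%; inconclusive means only one of the two criteria met; inactive means mean below 10% and not all replicates reach 10%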
#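 System: XiGFP fibroblasts, SV40-immortalized. Medium: DMEM plus 5-aza-dC sensitizer. Doses: single point. Timing: 3 d treatment, 15 min room-temperature fixation. Control set: ellipticine 6 µM.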
# PglD inh: inhibitors of Campylobacter jejuni PglD acetyltransferase | AID 602405 | inhibition, % at 12.5 µM | purified PglD enzyme, DTNB colorimetric CoA detection | 360,000 tested, 0.098% active; in the data active means inhibition above about 16%, passing the limit was not always enough; inconclusive means no clear call, values can overlap the other calls
# E-selectin induc: induces E-selectin expression in human endothelial cells; P16581; HUVEC E-selectin immunofluorescence imaging; normalized: neutral wells 0, TNF-alpha wells 100; activation, % at 7.58 µM; 260,000 tested, 0.37% active; AID 686992;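 active means mean E-selectin-positive cell signal at least 10% of the positive control, reached in at least 60% of replicates, without over 20% cell loss; inconclusive means no rule given, readout overlaps actives, possibly toxicity-flagged; inactive means the rest, including those meeting only one limit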
# Target sequence (P16581 whole entry, looked up): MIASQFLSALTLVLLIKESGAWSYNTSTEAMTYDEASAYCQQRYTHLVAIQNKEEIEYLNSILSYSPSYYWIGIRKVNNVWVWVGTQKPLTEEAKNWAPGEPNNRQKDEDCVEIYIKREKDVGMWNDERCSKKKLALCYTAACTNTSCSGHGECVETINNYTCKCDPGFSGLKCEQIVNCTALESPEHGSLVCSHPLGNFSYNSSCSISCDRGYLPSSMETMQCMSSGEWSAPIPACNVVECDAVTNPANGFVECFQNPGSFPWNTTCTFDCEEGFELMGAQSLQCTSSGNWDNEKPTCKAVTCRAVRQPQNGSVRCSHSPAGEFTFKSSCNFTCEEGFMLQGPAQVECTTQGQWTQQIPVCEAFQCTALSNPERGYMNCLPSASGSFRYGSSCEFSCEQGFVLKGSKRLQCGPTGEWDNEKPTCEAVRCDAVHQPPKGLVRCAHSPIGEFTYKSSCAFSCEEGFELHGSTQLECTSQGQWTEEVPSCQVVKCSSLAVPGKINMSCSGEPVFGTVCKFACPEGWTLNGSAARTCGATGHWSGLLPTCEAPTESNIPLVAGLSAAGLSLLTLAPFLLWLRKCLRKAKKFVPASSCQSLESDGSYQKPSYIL
#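 Test system: HUVEC; input: 3,000 HUVEC/well; measured by: immunofluorescence imaging; read-out: % PE-positive cells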
# C2C12 statin: suppression of simvastatin myotoxicity; 330,000 tested, 0.78% active; rescue of ATP level, % at 7.49 µM; C2C12 myotubes + simvastatin, ATP luminescence, 48 h; scaled: DMSO 0, geranylgeraniol control 100; AID 602340;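 active means mean ATP rescue above about 67%, or every replicate alone reaching that limit, limit read from the data, passing the limit was not always enough; inconclusive means no clear call, values can overlap the other calls; inactive means mean under the limit and some replicate under it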;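 further: myotubes were challenged with 10 µM simvastatin during compound exposure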
# DENV2 CPE rescue: DENV2-induced cell death inhibition; DENV2-infected cells, cytopathic effect rescue, plate reader; CPE inhibition, % at 9.99 µM; 350,000 tested, 1.7% active; AID 651640; in the data active means CPE inhibition above about 20%, passing the limit was not always enough; inconclusive means no clear call, values can overlap the other calls; tested in BHK-21 cells
# FGF22 binding-2: FGF22 (human) binding in thermal shift. shares compounds with FGF22 binding-1. recombinant FGF22 thermal shift, SYPRO orange fluorescence. thermal shift activity, °C (ΔTm) at 38 µM. 1,000 tested, 2% active. AID 720646;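 active means fitted rise in melting shift crosses a set limit at or below the top valid dose tested; inconclusive means flat fit at mid-level activity, or a poor quality fit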
# SYPRO no-protein: compound-only SYPRO artifact for FGF22 binders; 1,000 tested, 2% active; compound-only SYPRO orange thermal shift counter-screen, no protein; shares compounds with FGF22 binding-1; AC50, µM (highest dose often 38 µM);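 active means rising signal whose fitted curve reaches the 0.54 level within the top valid dose, showing a melting point, actives reach about 13 µM in these data; inactive means the rest, including activity in the opposite direction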; further: value is where the raw curve crosses a fixed level and not half-maximal
# A number is an active result; . = inactive; ? = inconclusive; / = not tested or not shown; ! = a repeat was not active.
SMILES,FGF22 binding-1,Xi reactivation,PglD inh,E-selectin induc,C2C12 statin,DENV2 CPE rescue,FGF22 binding-2,SYPRO no-protein
CO[C@@H](CN(C)S(=O)(=O)c1cccc(Cl)c1)[C@@H](C)CN([C@@H](C)CO)S(=O)(=O)c1cccc(Cl)c1,1.5,.,.,.,.,?,.,.
O=C(CCN1CCCCC1)N[C@@H]1CC[C@@H](CCNS(=O)(=O)c2ccc(Cl)cc2)O[C@@H]1CO,.,.,.,.,.,.,/,/
CC(=O)N1CC2(C1)[C@H](c1ccccc1)[C@H](CO)N2CC1CCOCC1,.,.,/,.,/,.,/,/
Nc1nc(-c2cccnc2)nn1C(=O)c1ccc(F)cc1,1.7,.,.,.,.,.,.,.
CCCN(C)C[C@H]1Oc2cc(C#Cc3ccc(F)cc3)ccc2S(=O)(=O)N([C@H](C)CO)C[C@@H]1C,1.7!,.,.,.,.,.,.,.
CC(C)C#Cc1cnc2c(c1)C(=O)N([C@@H](C)CO)C[C@@H](C)[C@@H](CN(C)C(=O)c1cnccn1)O2,1.6,.,.,.,.,.,.,.
C[C@H](NC(=O)C[C@@H]1CC[C@@H](NC(=O)Nc2ccc3c(c2)OCO3)[C@@H](CO)O1)c1ccccc1,6.9,.,.,.,.,.,.,.
COCC(=O)N1C[C@@H](C)[C@H](OC)CN(C)C(=O)c2ccc(NC(=O)NC(C)C)cc2OC[C@@H]1C,2.2,.,.,.,.,.,.,.
COc1ccc(C(C)(NC(C)=O)c2nc(-c3ccncc3)cs2)cc1 (stereo not given),18.1,.,.,.,.,?,.,.
O=C(C[C@H]1C[C@H]2c3cc(NC(=O)NC4CCCC4)ccc3O[C@H]2[C@@H](CO)O1)NCCN1CCCCC1,19,.,.,.,.,.,.,.
C/C(=N\NC(=O)c1cccc(S(=O)(=O)N2CCOCC2)c1)c1ccc(OC(F)F)cc1,1.6,.,/,.,/,.,.,.
COCC(=O)N1C[C@@H](C)[C@@H](OC)CN(C)C(=O)c2ccc(NC(=O)c3ccccc3)cc2OC[C@H]1C,.,.,.,.,.,.,/,/
O=C(Cc1ccccn1)N1CC(=O)N2[C@H](C1)[C@@H](c1ccc(C#CC3CCCCC3)cc1)[C@@H]2CO,/,.,/,.,/,.,/,/
COc1ccccc1CNC(=O)C[C@@H]1CC[C@@H]2[C@H](COC[C@@H](O)CN2C(=O)Nc2ccc(F)cc2)O1,.,.,.,.,.,.,/,/
CCCC#Cc1ccc2c(c1)O[C@@H](CN(C)Cc1cccnc1)[C@@H](C)CN([C@H](C)CO)S2(=O)=O,.,.,.,.,.,.,/,/
CC(C)C(=O)Nc1ccc2c(c1)C(=O)N(C)[C@H]1CC[C@@H](CC(=O)NCCCN(C)C)O[C@H]1CO2,.,.,.,.,.,.,/,/
C[C@@H]1CN([C@@H](C)CO)C(=O)Cc2cc(NC(=O)Nc3ccc(C(F)(F)F)cc3)ccc2O[C@H]1CN(C)C(=O)Nc1cccc2ccccc12,.,.,.,.,.,.,/,/
CC(C)OC(=O)C1C(=O)CC(C)(O)C(C(=O)OC(C)C)C1c1ccc(F)cc1 (stereo not given),.,/,/,/,/,.,/,/
Cc1ccc(-c2nn(-c3ccccc3)cc2CO)cc1,.,.,.,/,.,.,/,/
CCCCCCC(=O)N/N=C/c1ccc(Br)cc1,/,.,/,/,/,/,/,/
O=C(Nc1ccc(F)cc1)N1C[C@@H]2[C@H](c3ccccc31)[C@@H](CO)N2C(=O)Cc1cccnc1,.,.,.,.,.,?,/,/
CO[C@@H]1CN(C)C(=O)c2ccc(NS(=O)(=O)c3ccc(F)cc3)cc2OC[C@@H](C)N(C)C[C@H]1C,205.8,.,.,.,.,.,.,.
COCCCn1c(=O)/c(=C\c2ccc(OC(F)F)c(OC)c2)s/c1=C(/C#N)C(N)=O,.,.,/,.,/,.,/,/
C[C@H]1CN([C@@H](C)CO)C(=O)c2cccc(NS(=O)(=O)c3cccs3)c2O[C@@H]1CN(C)CC1CC1,.,.,.,.,.,.,/,/
O=C(OCC(=O)c1cccs1)c1cccc(C(=O)OCC(=O)c2cccs2)n1,2.2,/,.,/,.,.,.,.
SMILES,FGF22 binding-1,Xi reactivation,PglD inh,E-selectin induc,C2C12 statin,DENV2 CPE rescue,FGF22 binding-2,SYPRO no-protein
Cn1c(SCC(=O)OC2CCCCC2)nnc1-c1ccc2c(c1)OCO2,/,/,.,/,.,/,/,/
CCCCN(C(=O)c1ccc2c(c1)OCCO2)c1c(N)n(CCCC)c(=O)[nH]c1=O,21,.,.,.,.,.,.,.
CN1c2ccc(-c3cccc(F)c3)cc2[C@@H]2[C@@H](CCN2S(=O)(=O)c2cccc(F)c2)[C@@H]1CO,.,.,.,.,.,.,/,/
CN(C)CC(=O)Nc1ccc2c(c1)[C@@H]1C[C@H](CC(=O)N(C)C)O[C@@H](CO)[C@@H]1O2,2.3,.,.,.,.,.,.,.
CCC(CC)CN1CCC(CN2C(=O)C(=O)NC[C@@H]2CC(C)C)CC1,1.9,.,.,.,.,.,/,.
COc1cccc(CN(C)C[C@H]2OCc3ccccc3-c3c(n(C)c4ccccc34)C(=O)N([C@@H](C)CO)C[C@H]2C)c1,.,.,/,.,/,.,/,/
NS(=O)(=O)c1ccc2c(c1)C(=NO)c1cc(S(N)(=O)=O)ccc1-2,28,.,.,.,.,.,.,.
O=C(N/N=C/c1c[nH]c2ccccc12)c1ccc2c(c1)OCCO2,1.6,.,.,.,.,.,.,.
COc1cccc(C#Cc2ccc([C@H]3[C@H]4CN(S(=O)(=O)c5ccccc5C)CC(=O)N4[C@H]3CO)cc2)c1,1.4,.,/,.,/,.,.,.
C[C@@H]1CCCCO[C@H](CN(C)C(=O)C2CCCCC2)[C@H](C)CN([C@H](C)CO)C(=O)c2cc(NS(C)(=O)=O)ccc2O1,1.7,.,.,.,.,.,.,.
Cc1noc(C)c1NC(=O)N(C)C[C@@H]1Oc2ccc(NC(=O)Nc3cccc4ccccc34)cc2C(=O)N([C@H](C)CO)C[C@H]1C,.,.,.,.,.,.,/,/
CC(=O)c1c(C)nc(-c2ccc(OCC(=O)Nc3cccc(C)c3C)cc2)n1O,2.2,.,.,.,.,.,.,.
Cc1ccccc1C(=O)NCC(=O)OC(C)C(=O)Nc1cccc(S(=O)(=O)N2CCOCC2)c1 (stereo not given),1.5,.,.,.,.,.,.,.
CO[C@@H](CN(C)S(=O)(=O)c1ccc(Cl)cc1)[C@@H](C)CN([C@H](C)CO)S(=O)(=O)c1cccc(Cl)c1,1.4,.,.,.,.,.,.,.

# Bioassay records from PubChem BioAssay.
